# This is a sample that favours compounds with a hit; in the whole collection about 2.7% have one here.
# V1R ag counter: agonists of human V1a receptor, primary screen, counter-screen for OXTR agonist project, fluorescence, CHO-V1R cells; Vasopressin V1a receptor (Homo sapiens), P37288; Fluo-8 calcium fluorescence, agonist mode; 0% DMSO, 100% 3 nM vasopressin; activation, % at 3 µM; 320,000 compounds, 0.25% hits; AID 2797, 2010;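 active = activation above the mean activation of all tested compounds plus 3 SD, per screening run, cut at about 20% in these data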;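 also: signal is peak over basal fluorescence ratio across a 100 second FLIPR read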
# Target sequence (P37288 whole entry, looked up): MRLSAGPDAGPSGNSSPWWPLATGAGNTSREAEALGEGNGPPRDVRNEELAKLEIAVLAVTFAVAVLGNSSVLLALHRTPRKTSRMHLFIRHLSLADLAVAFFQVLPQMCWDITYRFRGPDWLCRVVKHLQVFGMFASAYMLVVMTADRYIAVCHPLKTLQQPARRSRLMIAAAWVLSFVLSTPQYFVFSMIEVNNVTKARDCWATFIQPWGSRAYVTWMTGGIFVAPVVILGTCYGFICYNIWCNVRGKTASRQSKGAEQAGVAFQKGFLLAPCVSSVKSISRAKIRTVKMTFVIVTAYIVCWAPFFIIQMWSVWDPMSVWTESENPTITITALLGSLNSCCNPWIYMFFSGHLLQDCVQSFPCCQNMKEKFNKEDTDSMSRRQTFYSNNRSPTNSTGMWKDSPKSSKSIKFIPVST
# CHO parental Ca: ATP-evoked calcium signal inhibitors, parental CHO, primary screen, counter-screen for OX1R antagonist project, cell-based, fluorescence, Fluo-8 calcium dye | AID 463079, 2010 | parental CHO-K1, ATP-induced calcium, Fluo-8 fluorescence | inhibition, % at 5.6 µM | 330,000 compounds, 0.63% hits;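 active = inhibition above that plate's mean sample inhibition plus 3 SD, cut at about 26% in these data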;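 also: 0% = ATP-challenged DMSO wells and 100% = DMSO wells without ATP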
#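 Assay system – parental CHO cells · Reagent – ATP stimulus · Detection – intracellular calcium via Fluo-8 no-wash fluorescent dye · Evaluation – percent inhibition of ATP-evoked calcium rise, normalized to controls · Controls – ATP wells versus no-ATP DMSO wells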
# OX1R antag-1: antagonists of human orexin 1 receptor (OX1R) | Orexin/Hypocretin receptor type 1 (Homo sapiens), O43613 | OX1R-expressing cells, FRET antagonist read-out | inhibition, % at 6.6 µM | 330,000 compounds, 1.8% hits | AID 485270, 2010; in the data active = inhibition mostly above about 38%, no sharp cut-off; inactive = mostly below about 40%;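 also: 0% = agonist challenge alone and 100% = reference antagonist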
# OXTR potentiator: human OXTR potentiators, primary screen, fluorescence, CHO-OTR cells, Fluo-8 calcium; AID 2445, 2010; 320,000 compounds, 0.061% hits; activation, % at 3 µM; Fluo-8 calcium fluorescence, potentiator mode; 0% = oxytocin EC15, 100% = EC100;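 active = activation above that plate's cutoff, the mean activation of tested compounds plus 3 SD, cut at about 6.6% in these data, passing the limit was not always enough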;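 also: 100% uses oxytocin at 75 nM as the full agonist control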
#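 Material: human OTR in CHO cells. Compound: 3.0 µM, one dose. Timing: compound 6 min at room temperature before oxytocin, 100 s read. Evaluation: % activation of max/min ratio relative to oxytocin controls. Replication: single well per compound, singlicate. Signal: Fluo-8 calcium dye fluorescence.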
# OXTR agonist: human OXTR agonists, primary screen, fluorescence, CHO-OTR cells, Fluo-8 calcium. Oxytocin receptor (Homo sapiens), P30559. Fluo-8 calcium fluorescence; normalized: DMSO 0%, oxytocin 100%. activation, % at 3 µM. 320,000 compounds, 0.32% hits. AID 2435, 2010;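 active = activation above the mean of all tested compounds plus 3 SD, cutoff set per screening run, cut at about 20% in these data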;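 also: peak over basal fluorescence ratio from a 100 s FLIPR kinetic read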
# OX1R antag-2: OX1R (HCRTR1) antagonists, primary screen, fluorescence, CHO/OX1R cells, Fluo-8 calcium, orexin A. Fluo-8 calcium fluorescence. AID 434989, 2010. 330,000 compounds, 0.43% hits. inhibition, % at 5 µM;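 active = inhibition above its plate's threshold, mean inhibition of all tested compounds on the plate plus 3 SD, cut at about 37% in these data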;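 also: 0% = orexin A challenge wells and 100% = SB-334867-A antagonist wells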
# * hit, by the source's call; . = no result shown.
SMILES,V1R ag counter,CHO parental Ca,OX1R antag-1,OXTR potentiator,OXTR agonist,OX1R antag-2
O=C(COC(=O)Cc1ccccc1F)Nc1ccccc1[N+](=O)[O-],0,-8,14,-3,-1,-2
CCSC1=NSC2=NC(=O)/C(=C\c3coc4ccccc4c3=O)C(=N)N12,47*,59*,44,-11,62*,54*
O=C(CSc1nc2ccccc2o1)Nc1ccccc1N1CCOCC1,-1,-7,55,2,-1,-5
O=C(NC1CC1)c1sc2cc([N+](=O)[O-])ccc2c1Cl,4,1,69*,-3,2,-4
Cc1nc(SCC(=O)Nc2nc3ccccc3s2)c(C#N)c(C)c1C,-1,-17,53*,-6,-2,-17
COC(=O)[C@@]1(Cc2ccccc2)[C@H]2C(=O)N(Cc3ccccc3)C(=O)[C@H]2[C@H]2CN=C(SCC3CC3)N21,.,-25,15,.,.,19
N#CC(C#N)=C(Nc1ccc(F)cc1)SCc1cccc(Br)c1,6,70*,56,-10,16,36
CCOc1ccc(/C=N/NC(=O)C2CCCC2)c(OCC)c1,-1,-6,7,-2,0,-7
COc1ccc(CCNC(=O)Cc2ccc(OCc3ccccc3)c(OC)c2[N+](=O)[O-])cc1OCc1ccccc1,7,46*,25,-16,5,35
CC(C)NC(=O)NC(=O)COC(=O)c1ccc([N+](=O)[O-])cc1Cl,-1,-4,29,-7,-2,-13
O=C(COC(=O)c1ccc(O)cc1)Nc1ccccc1-c1ccccc1,10,43*,45,-18,5,29
CS(=O)(=O)c1ccc2nc(NC(=O)CS(=O)(=O)Cc3ccccc3)sc2c1,0,-8,71*,-7,0,11
Cc1ccc(S(=O)(=O)N2CCN(c3ncnc4sccc34)CC2)cc1,14,37*,21,-14,11,10
O=C(NC(=S)NNC(=O)c1ccccc1O)c1ccccc1,5,12,7,-9,12,-10
Cc1noc(NS(=O)(=O)c2ccc(NC(=O)C(F)(F)C(F)(F)C(F)(F)F)cc2)c1C,0,-1,8,4,1,-16
O=C(CCc1ccccc1)N[C@@H]1c2ccccc2CC[C@H]1OCc1ccccc1,.,-21,17,.,.,-19
COc1ccccc1C(=O)NC(=S)NNC(=O)c1sc2ccccc2c1Cl,25*,-3,43,-10,46*,9
CCCNC(=O)c1ccc(-c2nc3ccccc3s2)s1,1,-9,61*,-5,3,9
CCc1ccccc1NC(=O)CSc1nc2n[nH]c(C)c2c(=N)n1-c1cccc(OC)c1,-1,-26,46*,-9,-2,16
Cc1ccc([C@@H]2CC=C(C(=O)O)[C@H](c3ccc(Br)cc3)N2S(=O)(=O)c2ccccc2C)cc1,3,-3,39*,-6,1,25
COC(=O)Cc1ccc(NC(=O)c2ccc3c(c2)C(=O)N(CC2CCCO2)C3=O)cc1 (stereo unspecified),6,-8,21,-2,6,-26
O=c1cc(C(F)(F)F)oc2c1ccc1ccccc12,2,-8,11,-1,0,-6
CCOC(=O)Nc1cc(C)c(Cl)cc1OC,-1,-9,11,-1,-2,8
COc1ccc2nc(SCC(=O)NN)cc(C)c2c1,0,-25,49*,-13,-2,20
Cc1ccc(Cn2c(=N)c(C(=O)NCC3CCCO3)cc3c(=O)n4cccc(C)c4nc32)cc1 (stereo unspecified),-1,-13,32,-6,-1,-23
SMILES,V1R ag counter,CHO parental Ca,OX1R antag-1,OXTR potentiator,OXTR agonist,OX1R antag-2
O=C(Nc1cccc(NC(=O)c2nccc3ccccc23)c1)c1ccco1,1,-1,54*,-8,-1,-26
CC(C)(C)C(=O)CSc1ccc(S(=O)(=O)N2CCN(Cc3ccccc3)CC2)cn1,0,-22,2,-6,-1,-8
O=c1oc2ccc(Br)cc2cc1-c1nc2ccccc2o1,0,15,15,-9,0,2
CCCN(CC(=O)Nc1ccccc1OC)C(=O)c1ccc(S(=O)(=O)Nc2ccccc2)cc1,2,1,70*,-15,2,16
COc1cc(/C=C2\S/C(=N/S(=O)(=O)Cc3ccccc3)NC2=O)c([N+](=O)[O-])cc1OC,2,-9,36,3,2,-3
CCCCn1c(N)c(N(CCOC)C(=O)CN(C)CC(=O)Nc2ccc(Cl)c(Cl)c2)c(=O)[nH]c1=O,1,-11,4,-1,2,-25
CN(C)S(=O)(=O)c1ccc(Cl)c(NC(=O)CNC2(C)CCS(=O)(=O)C2)c1 (stereo unspecified),1,-13,7,-6,0,-7
CCOc1ccc(C(=O)NNC(=O)CNC(=O)c2ccc(C)s2)cc1OC,0,-21,3,-2,1,-20
CC(=O)Nc1cccc(OCCCNC(=O)c2cccc3ccccc23)c1,1,-12,28,1,0,-25
O=C(Nc1ccccn1)c1ccc2ccccc2c1O,1,-16,7,-14,0,-5
O=C(Nc1cccc(-c2nc3ccccc3s2)c1)C1=COCCO1,0,-25,75*,-5,1,1
O=C(CCN1C(=O)c2cccc3cccc(c23)C1=O)NCc1cccnc1,0,-5,47*,-4,0,-28
C=CCC1(CC=C)CCCN1C(=O)c1cc(COc2cncc(Cl)c2)on1,8,65*,43,-17,4,31
O=C(NCC1CCCO1)C1CCCN(S(=O)(=O)c2cccc3nsnc23)C1 (stereo unspecified),0,-9,55*,0,-1,-2
COc1ccc(OCCN(C)C(=O)c2cccc(S(=O)(=O)N(C)c3ccccc3)c2)cc1,8,-1,4,-11,3,-20
Cc1c(NS(=O)(=O)c2cc(C(=O)OCC(=O)N3CCC(C)CC3)ccc2Cl)c(=O)n(-c2ccccc2)n1C,1,-10,5,-14,-2,-11

# Screening data (PubChem)
